Experiment [1] deals with Cathepsin S (Homo sapiens, UniProt P25774). Description: Inhibition of human cathepsin S using Z-LR-AMC as substrate after 30 mins by spectromicrofluorimetric method. A digest of the protocol: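 Cathepsin S (0.5 nM) preincubated 30 min at 37 °C with inhibitor (0-250 nM) in 0.1 M sodium acetate pH 5.5 containing 2 mM DTT and 0.01% Brij35. Residual activity read with Z-LR-AMC at 2.5, 5 and 10 µM, fluorescence ex 350/em 460 nm. IC50 averaged from slopes. Triplicate, repeated three times.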

The target of experiment [2] is Cathepsin B (Homo sapiens, UniProt P07858). Description: Inhibition of human cathepsin B using Z-Phe-Arg-AMC as substrate after 30 mins by spectromicrofluorimetric method. In outline: (§1)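 Enzyme (0.5 nM) preincubated 30 min at 37 °C with inhibitor (0-250 nM) in 0.1 M sodium acetate pH 5.5, 2 mM DTT, 0.01% Brij35. Residual activity on Z-Phe-Arg-AMC at 2.5, 5 and 10 µM, fluorescence ex 350/em 460 nm. IC50 averaged from slopes. Triplicate, repeated three times.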

In experiment [3] the target is T1, Cathepsin K (Homo sapiens, UniProt P43235).
T1 sequence (P43235 whole entry): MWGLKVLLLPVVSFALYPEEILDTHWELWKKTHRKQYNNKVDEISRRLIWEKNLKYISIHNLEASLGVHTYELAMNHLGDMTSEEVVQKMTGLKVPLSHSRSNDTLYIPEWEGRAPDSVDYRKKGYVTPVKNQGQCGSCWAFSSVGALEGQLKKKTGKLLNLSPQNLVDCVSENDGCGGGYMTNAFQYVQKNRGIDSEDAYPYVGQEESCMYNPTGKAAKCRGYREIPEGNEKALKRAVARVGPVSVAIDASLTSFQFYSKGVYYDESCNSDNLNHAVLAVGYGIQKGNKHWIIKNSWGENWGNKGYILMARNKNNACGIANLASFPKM
The experiment can be described thus: Inhibition of human cathepsin K expressed in Pichia pastoris using Z-Phe-Arg-AMC as substrate after 30 mins by spectromicrofluorimetric method. A digest of the protocol:
as §1

Experiment [4] addresses Procathepsin L (Homo sapiens, UniProt P07711). The experiment can be described thus: Inhibition of human cathepsin L using Z-Phe-Arg-AMC as substrate after 30 mins by spectromicrofluorimetric method. In outline: as §1

Molecules are shown by their SMILES.

Chain of Procathepsin L (P07711 whole entry): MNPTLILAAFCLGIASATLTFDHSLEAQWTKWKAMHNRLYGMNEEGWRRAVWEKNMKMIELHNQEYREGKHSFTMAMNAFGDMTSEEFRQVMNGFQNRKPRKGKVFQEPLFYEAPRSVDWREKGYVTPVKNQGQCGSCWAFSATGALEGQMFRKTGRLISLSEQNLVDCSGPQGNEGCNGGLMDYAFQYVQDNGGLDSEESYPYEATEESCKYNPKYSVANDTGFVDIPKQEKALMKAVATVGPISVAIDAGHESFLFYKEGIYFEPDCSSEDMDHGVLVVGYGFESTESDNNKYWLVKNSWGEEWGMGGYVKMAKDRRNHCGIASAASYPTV
Chain of Cathepsin S (P25774 whole entry): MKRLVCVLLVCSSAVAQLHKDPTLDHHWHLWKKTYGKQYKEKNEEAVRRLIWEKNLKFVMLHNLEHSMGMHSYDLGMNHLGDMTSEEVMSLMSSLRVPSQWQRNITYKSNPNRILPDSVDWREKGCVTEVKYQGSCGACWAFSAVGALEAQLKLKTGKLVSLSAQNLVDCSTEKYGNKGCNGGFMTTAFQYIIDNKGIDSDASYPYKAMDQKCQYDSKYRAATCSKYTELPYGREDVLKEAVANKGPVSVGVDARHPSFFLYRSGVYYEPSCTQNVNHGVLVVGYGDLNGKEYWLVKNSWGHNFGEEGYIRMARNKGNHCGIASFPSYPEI

Broadly, the IC50 is the midpoint of a concentration-inhibition curve. The low end stands for greater potency, the high end for weaker potency. For the compound `N#Cc1nc(Nc2cccc([N+](=O)[O-])c2)nc(N2CCNCC2)n1`, the IC50 in experiment [1] amounted to 17 nM; in experiment [2], 34 nM; in experiment [3], 17 nM; in experiment [4], 17 nM.

On to `N#Cc1nc(NC[C@H](O)c2ccccc2)nc(N2CCNCC2)n1`, for which the IC50 was 23 nM in experiment [1], 136 nM in experiment [2], 68 nM in experiment [3] and 45 nM in experiment [4].

On to `N#Cc1nc(Nc2ccc(C(F)(F)F)cc2)nc(N2CCNCC2)n1`, for which the IC50 in experiment [1] amounted to 23 nM; in experiment [3] it was 28 nM.

On to `N#Cc1nc(NC[C@H](O)c2ccccc2)nc(NC2CCCCC2)n1`, for which the figures for the IC50 in experiment [1] and in experiment [3] were 23 nM and 70 nM, respectively.

As to `COc1ccc(Nc2nc(C#N)nc(NC3CCCCC3)n2)cc1`, the results for the IC50 in experiment [1], in experiment [3] and in experiment [4] were 136 nM, 23 nM and 226 nM, respectively.

For the compound `Cc1cccc(CNc2nc(C#N)nc(NC3CCCCC3)n2)c1`, the IC50 in experiment [1] came out at 23 nM; in experiment [3], 60 nM.

In the case of `N#Cc1nc(Nc2ccc([N+](=O)[O-])cc2)nc(NC2CCCCC2)n1`, the figures for the IC50 in experiment [1], in experiment [3] and in experiment [4] were 90 nM, 17 nM and 136 nM, respectively.

In the case of `N#Cc1ccc(Nc2nc(C#N)nc(N3CCNCC3)n2)cc1`, the IC50 in experiment [2] came out at 57 nM; in experiment [3] it was 28 nM; in experiment [4], 113 nM.

As for `COc1ccc(Nc2nc(C#N)nc(N3CCNCC3)n2)cc1`, the IC50 in experiment [1] came out at 17 nM; in experiment [2] it was 45 nM; in experiment [3], 17 nM; in experiment [4], 17 nM.

In the case of `Cc1cccc(CNc2nc(C#N)nc(N3CCNCC3)n2)c1`, the IC50 was 17 nM in experiment [1], 57 nM in experiment [2] and 23 nM in experiment [3].

Regarding `N#Cc1nc(Nc2ccc(C(F)(F)F)cc2)nc(NC2CCCCC2)n1`, the IC50 amounted to 102 nM in experiment [1] and 34 nM in experiment [3].

Consider `N#Cc1nc(NCCc2ccccc2)nc(NC2CCCCC2)n1`, for which the IC50 was found to be 23 nM in experiment [1] and 80 nM in experiment [3].

For `N#Cc1nc(Nc2cccc([N+](=O)[O-])c2)nc(NC2CCCCC2)n1`, the IC50 in experiment [1] was determined as 28 nM; in experiment [2], 79 nM; in experiment [3] it was 17 nM; in experiment [4], 23 nM.

In the case of `N#Cc1nc(Nc2ccc([N+](=O)[O-])cc2)nc(N2CCNCC2)n1`, the IC50 in experiment [1] worked out at 23 nM; in experiment [3], 17 nM; in experiment [4] it was 17 nM.

On to `N#Cc1ccc(Nc2nc(C#N)nc(NC3CCCCC3)n2)cc1`, for which the values for the IC50 in experiment [1] and in experiment [3] were 23 nM and 67 nM, respectively.
